Data taken from ChEMBL document CHEMBL1125788, “Synthesis and ocular antihypertensive activity of new imidazolidine derivatives containing a beta-blocking side chain” (J Med Chem, 1991).
Activity calls are given as the source filed them.

Columns and labels:
[1] = molecular target: T1, Alpha-1A adrenergic receptor (Rattus norvegicus, UniProt P43140); test: The compound was tested for alpha-adrenergic activity against Alpha-1 adrenergic receptor from rat aorta.; details: read-out: pA2 (converted)
T1 sequence (P43140 whole entry): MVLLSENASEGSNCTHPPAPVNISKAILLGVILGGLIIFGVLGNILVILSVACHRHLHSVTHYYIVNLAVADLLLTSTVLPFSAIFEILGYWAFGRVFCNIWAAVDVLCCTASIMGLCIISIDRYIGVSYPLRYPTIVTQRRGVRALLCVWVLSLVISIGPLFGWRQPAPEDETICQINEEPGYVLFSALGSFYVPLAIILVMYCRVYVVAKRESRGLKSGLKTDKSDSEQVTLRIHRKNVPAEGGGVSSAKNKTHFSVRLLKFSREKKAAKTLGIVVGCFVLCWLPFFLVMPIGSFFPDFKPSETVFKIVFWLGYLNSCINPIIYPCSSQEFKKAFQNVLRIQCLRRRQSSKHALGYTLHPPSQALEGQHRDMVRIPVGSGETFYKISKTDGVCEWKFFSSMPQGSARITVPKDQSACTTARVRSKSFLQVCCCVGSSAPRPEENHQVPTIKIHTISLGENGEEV
Outline: (§1)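 Isolated rat aorta strips at 2 g resting tension, stabilized about 1 h. Beta-receptors blocked with propranolol 10^-6 mol/L for 30 min. ED50 by Ariens–Van Rossum. Intrinsic activity = maximum response relative to norepinephrine. Antagonism as pA2 (Schild) or, if non-competitive, pD'2.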

[2] = molecular target: T2, Beta-1 adrenergic receptor (Cavia porcellus, UniProt B0FL73); test: The compound was tested for beta-adrenergic activity against Beta-1 adrenergic receptor from guinea pig left atria; details: read-out: pA2 (converted)
T2 sequence (B0FL73 whole entry): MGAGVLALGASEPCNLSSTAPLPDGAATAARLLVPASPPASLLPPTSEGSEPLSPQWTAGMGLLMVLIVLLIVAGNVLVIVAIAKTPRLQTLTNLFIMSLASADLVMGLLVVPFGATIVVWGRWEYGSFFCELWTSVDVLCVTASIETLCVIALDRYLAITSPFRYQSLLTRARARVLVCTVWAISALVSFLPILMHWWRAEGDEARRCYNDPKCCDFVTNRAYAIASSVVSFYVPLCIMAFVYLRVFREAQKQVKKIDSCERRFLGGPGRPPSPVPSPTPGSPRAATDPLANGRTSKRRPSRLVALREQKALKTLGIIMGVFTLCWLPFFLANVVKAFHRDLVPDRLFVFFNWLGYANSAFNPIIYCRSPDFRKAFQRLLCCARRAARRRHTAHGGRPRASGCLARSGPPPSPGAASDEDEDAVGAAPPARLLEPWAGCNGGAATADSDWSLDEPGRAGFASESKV
Outline: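 Electrically paced isolated left atria (inotropy) from guinea pigs of 300-500 g, 2.5 Hz, 5 ms pulses at 50% above threshold. Phentolamine 3.15 × 10^-4 mmol/L in bath. Cumulative isoprenaline curves with ascorbic acid 1.13 × 10^-6 mol/L, before and after 30 min antagonist preincubation. Reported as pA2 or pD'2.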

[3] = molecular target: T2, Beta-1 adrenergic receptor; test: The compound was tested for beta-adrenergic activity against Beta-1 adrenergic receptor from guinea pig right atria; details: read-out: pA2 (converted)
Outline: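 Spontaneously beating isolated right atria (chronotropy) from guinea pigs of 300-500 g. Phentolamine 3.15 × 10^-4 mmol/L in bath. Isoprenaline cumulative curves with ascorbic acid 1.13 × 10^-6 mol/L, before and after 30 min antagonist preincubation. Reported as pA2 or pD'2.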

[4] = molecular target: Beta-2 adrenergic receptor (Cavia porcellus, UniProt Q8K4Z4); test: The compound was tested for beta-adrenergic activity against Beta-2 adrenergic receptor from guinea pig trachea.
Beta-2 adrenergic receptor, sequence (Q8K4Z4 whole entry): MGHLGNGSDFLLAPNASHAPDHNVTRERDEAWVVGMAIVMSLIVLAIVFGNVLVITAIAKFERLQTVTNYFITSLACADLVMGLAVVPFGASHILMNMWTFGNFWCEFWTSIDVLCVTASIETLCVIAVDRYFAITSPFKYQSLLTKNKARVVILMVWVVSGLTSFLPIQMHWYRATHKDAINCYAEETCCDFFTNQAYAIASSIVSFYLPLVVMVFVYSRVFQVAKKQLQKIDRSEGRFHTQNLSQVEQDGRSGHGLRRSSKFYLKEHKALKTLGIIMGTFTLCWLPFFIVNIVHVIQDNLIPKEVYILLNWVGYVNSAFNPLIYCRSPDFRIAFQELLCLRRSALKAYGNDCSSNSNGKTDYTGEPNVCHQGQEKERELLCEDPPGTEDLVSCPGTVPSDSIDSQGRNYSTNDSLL

[5] = molecular target: T3, Alpha-1A adrenergic receptor (Rattus norvegicus) (UniProt P43140); test: Intrinsic activity expressed as ratio of maximum responses to the compound to the maximum response to norepinephrine; IN-Inactive up to a concentration of 1*10e-4 M; format: functional
T3 sequence (whole entry): T1 sequence (P43140 whole entry)
Outline: as §1, with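 “min. Cumulative norepinephrine curve (10^-10 to 10^-7 mol/L) with ascorbic acid 1.13 × 10^-6 mol/L present.” for “min.”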

[6] = molecular target: T4, Adrenergic receptor alpha-2 (Homo sapiens) (UniProt P08913+P18825+P18089); details: Cavia porcellus
[7] = molecular target: T4, Adrenergic receptor alpha-2 (Homo sapiens); details: Cavia porcellus; remark: listed apart in the source
[8] = molecular target: T3, Alpha-1A adrenergic receptor (Rattus norvegicus)
[9] = molecular target: T5, Adrenergic receptor alpha-2 (Homo sapiens, UniProt P08913+P18825+P18089); test: The compound was tested for alpha-adrenergic activity against alpha-2 adrenergic receptor from guinea pig vas deferens.; design: species or system Cavia porcellus; details: target entry is the homologue from another species
T5 sequence (P08913 whole entry): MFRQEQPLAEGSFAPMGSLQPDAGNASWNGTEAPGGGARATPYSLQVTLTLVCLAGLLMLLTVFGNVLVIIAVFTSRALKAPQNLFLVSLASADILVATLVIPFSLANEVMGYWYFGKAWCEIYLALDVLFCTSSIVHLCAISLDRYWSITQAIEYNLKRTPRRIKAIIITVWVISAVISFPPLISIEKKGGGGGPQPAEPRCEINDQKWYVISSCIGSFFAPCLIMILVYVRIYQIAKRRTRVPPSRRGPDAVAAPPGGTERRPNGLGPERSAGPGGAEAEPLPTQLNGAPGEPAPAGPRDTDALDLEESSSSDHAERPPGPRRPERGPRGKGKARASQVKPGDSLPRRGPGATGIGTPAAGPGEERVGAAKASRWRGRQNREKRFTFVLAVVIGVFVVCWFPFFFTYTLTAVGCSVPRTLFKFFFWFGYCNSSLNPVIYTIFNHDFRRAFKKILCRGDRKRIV
T5 sequence (P18825 whole entry): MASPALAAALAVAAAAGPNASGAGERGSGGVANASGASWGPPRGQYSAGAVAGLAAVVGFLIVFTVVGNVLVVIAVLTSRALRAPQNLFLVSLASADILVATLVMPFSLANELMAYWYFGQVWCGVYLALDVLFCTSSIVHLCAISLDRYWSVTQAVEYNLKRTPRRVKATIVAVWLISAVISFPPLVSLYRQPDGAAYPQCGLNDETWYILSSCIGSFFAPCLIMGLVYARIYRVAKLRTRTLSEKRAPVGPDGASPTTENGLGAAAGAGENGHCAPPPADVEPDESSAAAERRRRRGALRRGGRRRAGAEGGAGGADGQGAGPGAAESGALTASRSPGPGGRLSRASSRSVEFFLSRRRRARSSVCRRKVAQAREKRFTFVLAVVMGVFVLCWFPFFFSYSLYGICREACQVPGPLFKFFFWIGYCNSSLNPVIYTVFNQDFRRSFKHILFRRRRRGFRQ
T5 sequence (P18089 whole entry): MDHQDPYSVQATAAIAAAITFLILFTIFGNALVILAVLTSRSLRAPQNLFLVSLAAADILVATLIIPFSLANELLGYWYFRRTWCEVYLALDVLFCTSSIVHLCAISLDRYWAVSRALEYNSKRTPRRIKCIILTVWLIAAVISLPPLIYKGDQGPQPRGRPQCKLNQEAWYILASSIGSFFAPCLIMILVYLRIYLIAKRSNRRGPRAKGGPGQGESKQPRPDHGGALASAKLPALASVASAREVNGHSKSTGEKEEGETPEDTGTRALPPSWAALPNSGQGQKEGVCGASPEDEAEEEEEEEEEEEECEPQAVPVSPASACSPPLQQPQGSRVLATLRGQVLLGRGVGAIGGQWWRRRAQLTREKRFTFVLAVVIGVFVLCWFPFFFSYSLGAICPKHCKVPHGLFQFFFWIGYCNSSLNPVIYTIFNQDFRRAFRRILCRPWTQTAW

[10] = molecular target: Beta-2 adrenergic receptor (Cavia porcellus) (UniProt Q8K4Z4)
Beta-2 adrenergic receptor (Cavia porcellus), sequence (Q8K4Z4 whole entry, looked up): as the sequence (Q8K4Z4 whole entry) above

[11] = molecular target: T3, Alpha-1A adrenergic receptor (Rattus norvegicus); test: Intrinsic activity expressed as ratio of maximum responses to the compound to the maximum response to norepinephrine; IN-Inactive up to a concentration of 1*10e-5 M; format: functional
Outline: as §1, with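 “min. Cumulative norepinephrine curve (10^-10 to 10^-7 mol/L) with ascorbic acid 1.13 × 10^-6 mol/L present.” for “min.”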

[12] = molecular target: T4, Adrenergic receptor alpha-2 (Homo sapiens); details: Cavia porcellus; remark: listed apart in the source
[13] = molecular target: T3, Alpha-1A adrenergic receptor (Rattus norvegicus); remark: listed apart in the source
[14] = molecular target: T3, Alpha-1A adrenergic receptor (Rattus norvegicus); remark: listed apart in the source
[15] = molecular target: T3, Alpha-1A adrenergic receptor (Rattus norvegicus); remark: listed apart in the source
[16] = molecular target: T4, Adrenergic receptor alpha-2 (Homo sapiens); test: The compound was tested for alpha-adrenergic activity against alpha-2 adrenergic receptor from guinea pig vas up to a concentration of 1*10e-3 M; details: Cavia porcellus; target entry is the homologue from another species
[17] = molecular target: T3, Alpha-1A adrenergic receptor (Rattus norvegicus); test: The compound was tested for alpha-adrenergic activity against Alpha-1 adrenergic receptor from rat aorta;IN- Inactive up to a concentration of 1*10e-3 M
Outline: as §1, with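 “min. Cumulative norepinephrine curve (10^-10 to 10^-7 mol/L) with ascorbic acid 1.13 × 10^-6 mol/L present.” for “min.”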

[18] = molecular target: T3, Alpha-1A adrenergic receptor (Rattus norvegicus); test: Intrinsic activity expressed as ratio of maximum responses to the compound to the maximum response to norepinephrine; IN-Inactive up to a concentration of 1*10e-3 M; format: functional
Outline: as §1, with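 “min. Cumulative norepinephrine curve (10^-10 to 10^-7 mol/L) with ascorbic acid 1.13 × 10^-6 mol/L present.” for “min.”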

Row | SMILES | Kb [1] | Kb [2] | Kb [3] | Kb [4] | pD2 [7] | other results
1 | C/C(=N\OCC(O)CNC(C)(C)C)c1cc(Cl)c(OC(C)C2=NCCN2)c(Cl)c1 (stereo unspecified) | 3.98 µM | 1.45 µM | 1.48 µM | 15.8 µM | 3.93 | Intrinsic activity [5]: inactive; pA2 [6]: inactive; pD2 [8]: inactive
2 | CC(C)(C)NCC(O)COc1cc(Cl)c(NC2=NCCN2)c(Cl)c1 (stereo unspecified) | > 63.1 µM | > 100 µM | 50.1 µM | – | 3.52 | pA2 [9]: 5.12; Intrinsic activity [5]: inactive; pD2 [8]: inactive; pA2 [10]: inactive
3 | CC(C)(C)NCC(O)COCC1CN=C(Nc2c(Cl)cccc2Cl)N1 (stereo unspecified) | – | > 10 µM | 1.02 µM | – | 6.4 | Intrinsic activity [11]: inactive; pA2 [12]: inactive; pA2 [13]: inactive; pD2 [14]: inactive; pA2 [10]: inactive
4 | Clc1cccc(Cl)c1NC1=NCCN1 | – | – | – | – | – | pD2 [15]: 7.84
5 | C/C(=N\OCC(O)CNC(C)(C)C)c1cc(Cl)c(NC2=NCCN2)c(Cl)c1 (single isomer, unassigned; (+)) [listing 1 of 2 here] | 7.94 µM | 50.1 µM | 50.1 µM | 79.4 µM | – | –
6 | C/C(=N\OCC(O)CNC(C)(C)C)c1cc(Cl)c(NC2=NCCN2)c(Cl)c1 (single isomer, unassigned; (+)) [listing 2 of 2 here] | – | – | – | – | 5.1 | pA2 [16]: inactive; pD2 [17]: inactive; Intrinsic activity [18]: inactive
7 | Clc1cccc(Cl)c1N=C1NCCN1 [CLONIDINE] | – | 63.1 µM | 39.8 µM | – | – | –

Second part, led by results:

Row | Kb [1] | Kb [2] | Kb [3] | Kb [4] | pD2 [7] | SMILES | other results
8 | 4.07 µM | 39.8 µM | 39.8 µM | 100 µM | – | C/C(=N\OCC(O)CNC(C)(C)C)c1cc(Cl)c(NC2=NCCN2)c(Cl)c1 (stereo in doubt; 3) [listing 1 of 2 here] | –
9 | – | – | – | – | 4.63 | C/C(=N\OCC(O)CNC(C)(C)C)c1cc(Cl)c(NC2=NCCN2)c(Cl)c1 (stereo in doubt; 3) [listing 2 of 2 here] | pA2 [16]: inactive; pD2 [17]: inactive; Intrinsic activity [18]: inactive
10 | 12.6 µM | 25.1 µM | 50.1 µM | 100 µM | – | C/C(=N\OCC(O)CNC(C)(C)C)c1cc(Cl)c(NC2=NCCN2)c(Cl)c1 (stereo in doubt; (-)-3) [listing 1 of 2 here] | –
11 | – | – | – | – | 4.9 | C/C(=N\OCC(O)CNC(C)(C)C)c1cc(Cl)c(NC2=NCCN2)c(Cl)c1 (stereo in doubt; (-)-3) [listing 2 of 2 here] | pA2 [16]: inactive; pD2 [17]: inactive; Intrinsic activity [18]: inactive
